From ChEMBL document CHEMBL1250542, “Synthesis and biological evaluation of a series of aromatic bisphosphonates” (Bioorg Med Chem, 2010)
Blank lines part the entries; values can stand above or below the compound they belong to. Activity calls are given as the source filed them. The calls are words filed in the database; no cut-off is given here.

Experiments:
[1] = target: T1, Geranylgeranyl pyrophosphate synthase (Homo sapiens) (UniProt O95749); assay: Inhibition of GST-tagged human recombinant GGDPS expressed in BL21 gold bacteria at 10 uM by liquid scintillation counting
T1 sequence (whole entry): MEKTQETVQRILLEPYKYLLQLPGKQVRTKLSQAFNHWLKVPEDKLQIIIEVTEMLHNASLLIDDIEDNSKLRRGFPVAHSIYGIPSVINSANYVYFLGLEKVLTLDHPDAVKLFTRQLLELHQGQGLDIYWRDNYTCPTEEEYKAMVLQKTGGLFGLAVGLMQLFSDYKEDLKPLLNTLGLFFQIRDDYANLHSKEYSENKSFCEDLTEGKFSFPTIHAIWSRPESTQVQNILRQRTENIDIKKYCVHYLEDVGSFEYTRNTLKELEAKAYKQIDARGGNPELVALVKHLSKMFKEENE
Summary of the method: (§1)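 Purified recombinant human GGDPS in buffer containing 0.5 mM MgCl₂ and 0.5 mM ZnCl₂ was preincubated with compounds for 10 min. Reactions were started with ¹⁴C-IPP plus FPP and run for 1 h at 37 °C. Products were extracted into water-saturated butanol, washed twice with saturated water, and counted by liquid scintillation. Data are from a single-concentration screen and concentration–response curves with IC₅₀ extrapolated, mean SD, n = 2.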

[2] = target: T2, Farnesyl pyrophosphate synthase (Homo sapiens) (UniProt P14324); assay: Inhibition of FDPS in human K562 cells assessed as reduction of Ras protein farnesylation after 48 hrs by Western blotting; type: cell-based
T2 sequence (whole entry): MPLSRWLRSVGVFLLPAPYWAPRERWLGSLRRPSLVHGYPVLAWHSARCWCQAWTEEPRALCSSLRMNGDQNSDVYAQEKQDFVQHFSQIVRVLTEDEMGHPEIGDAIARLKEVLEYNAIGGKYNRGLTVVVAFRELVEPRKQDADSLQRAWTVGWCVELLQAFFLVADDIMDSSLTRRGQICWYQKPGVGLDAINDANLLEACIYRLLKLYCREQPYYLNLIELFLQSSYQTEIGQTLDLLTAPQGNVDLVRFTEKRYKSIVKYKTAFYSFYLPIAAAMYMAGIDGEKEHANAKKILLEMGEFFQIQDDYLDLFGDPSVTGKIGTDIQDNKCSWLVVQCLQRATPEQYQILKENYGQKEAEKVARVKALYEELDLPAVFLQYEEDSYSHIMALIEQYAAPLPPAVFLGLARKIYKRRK
Summary of the method: (§2)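 Prenylation in intact cells: K562 cells at 5 × 10⁵ cells/mL were incubated with compounds or lovastatin for 48 h, as a single-concentration screen or a concentration series. Lysates were made in 2% SDS/66 mM Tris and protein was measured by BCA. Samples were resolved on 12% and 15% gels, transferred to PVDF, and probed for pan-Ras, Rap1a or Rab6, with α-tubulin as reference. Detection was by ECL.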

[3] = test system: K562; assay: Inhibition of GGTase1 in human K562 cells assessed as reduction of Rap1a protein geranylgeranylation at 50 uM after 48 hrs by Western blotting; type: cell-based; summary of the method: as §2
[4] = test system: K562; assay: Inhibition of GGTase1 in human K562 cells assessed as reduction of Rap1a protein geranylgeranylation at 12.5 uM after 48 hrs by Western blotting; type: cell-based; summary of the method: as §2
[5] = target: T2, Farnesyl pyrophosphate synthase (Homo sapiens); assay: Inhibition of FDPS in human K562 cells assessed as reduction Ras protein farnesylation after 48 hrs by Western blotting in presence of mevalonate and FPP; type: cell-based
Summary of the method: (§3)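 Add-back assay: K562 cells at 5 × 10⁵ cells/mL were exposed for 48 h to compounds, or to lovastatin, with or without exogenous mevalonate, FPP or GGPP. Lysates were made in 2% SDS/66 mM Tris and protein was measured by BCA. Samples were run on 12% and 15% SDS gels, transferred to PVDF, and immunoblotted for pan-Ras, Rap1a or Rab6, with α-tubulin as reference. Detection was by ECL.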

[6] = target: T1, Geranylgeranyl pyrophosphate synthase (Homo sapiens); assay: Inhibition of GGDPS in human K562 cells assessed as reduction Rap1a protein geranylgeranylation after 48 hrs by Western blotting in presence GGPP; type: cell-based; summary of the method: as §3
[7] = target: T1, Geranylgeranyl pyrophosphate synthase (Homo sapiens); assay: Inhibition of GGDPS in human K562 cells assessed as reduction Rab6 protein geranylgeranylation after 48 hrs by Western blotting in presence GGPP; type: cell-based; summary of the method: as §3
[8] = test system: K562; assay: Anticancer activity against human K562 cells assessed as inhibition of DNA synthesis by [3H]thymidine incorporation assay; type: functional, cell-based
Summary of the method: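 [³H]thymidine (3.75 Ci/mmol in media) was added at 44 or 68 h. At 48 or 72 h, cells were harvested onto glass microfiber paper and incorporated label was scintillation counted. Proliferation is expressed as % of untreated cells, mean S.E., n = 4.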

[9] = target: T3, Geranylgeranyl pyrophosphate synthase (Homo sapiens, UniProt O95749); assay: Inhibition of GST-tagged human recombinant GGDPS expressed in BL21 gold bacteria by liquid scintillation counting; summary of the method: as §1
T3 sequence (O95749 whole entry): T1 sequence (whole entry)

[10] = test system: K562; assay: Inhibition in human K562 cells assessed as reduction of RAB6 protein geranylgeranylation after 48 hrs by Western blotting
[11] = test system: K562; assay: Inhibition of GGTase1 in human K562 cells assessed as reduction of Rap1a protein geranylgeranylation after 48 hrs by Western blotting; type: cell-based; summary of the method: as §2

SMILES: CC(C)=CCc1ccc(CC(P(=O)(O)O)P(=O)(O)O)cc1
inhibition activity call (active/not active) [1]: inactive

inhibition activity call (active/not active) [1]: Active | inhibition [2]: inactive | inhibition [5]: Active | inhibition [6]: inactive | inhibition [7]: inactive | IC50 [9]: 0.25 µM
SMILES: CC(C)=CCC/C(C)=C/CC(Cc1cccc(CC=C(C)C)c1)(P(=O)(O)O)P(=O)(O)O
inhibition [3]: Active | Activity [4]: Active | inhibition [8]: Active | inhibition [10]: Active

inhibition activity call (active/not active) [1]: Active
SMILES: CC(C)=CCC/C(C)=C/CC(Cc1ccccc1)(P(=O)(O)O)P(=O)(O)O

inhibition activity call (active/not active) [1]: Active
SMILES: CC(C)=CCC/C(C)=C/CC(Cc1cccnc1)(P(=O)(O)O)P(=O)(O)O

inhibition activity call (active/not active) [1]: Active | inhibition [2]: inactive | inhibition [5]: Active | inhibition [6]: inactive | inhibition [7]: inactive | IC50 [9]: 0.8 µM
SMILES: CC(C)=CCC/C(C)=C/CC(Cc1ccc(CC=C(C)C)cc1)(P(=O)(O)O)P(=O)(O)O
inhibition [3]: Active | inhibition [8]: Active | inhibition [10]: Active

inhibition activity call (active/not active) [1]: inactive
SMILES: CC(C)=CCc1cccc(CC(P(=O)(O)O)P(=O)(O)O)c1

inhibition [5]: inactive
SMILES: CC[C@H](C)C(=O)O[C@H]1C[C@@H](C)C=C2C=C[C@H](C)[C@H](CC[C@@H]3C[C@@H](O)CC(=O)O3)[C@H]21
inhibition [11]: Active

inhibition activity call (active/not active) [1]: inactive
SMILES: O=P(O)(O)C(Cc1ccccc1)P(=O)(O)O
